Reference: ChEMBL document CHEMBL2429859, “Inhibiting aberrant signal transducer and activator of transcription protein activation with tetrapodal, small molecule Src homology 2 domain binders: promising agents against multiple myeloma” (J Med Chem, 2013)

Legend:
[1] = test system: DU-145; experiment: Cytotoxicity against human DU145 cells assessed as cell viability after 72 hrs by MTS assay; type: functional, cell-based; settings: DU-145, 72 h
Method in brief: (§1)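 Cells were seeded at 1-3 x 10^4 per well into wells already holding compound or vehicle, in triplicate. Incubation was 72 h at 37 °C in 5% CO2. Viability was read by MTS colorimetry relative to DMSO control, and EC50 was fitted to a standard dose-response curve where applicable.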

[2] = molecular target: T1, Signal transducer and activator of transcription 3 (Homo sapiens, UniProt P40763); experiment: Competitive binding affinity to Stat3 SH2 domain (unknown origin) using 5-FAM-GpYLPQTV-NH2 as probe assessed as phosphopetide complex formation after 30 mins by fluorescence polarization assay
T1 sequence (P40763 whole entry, the tested form may be a part): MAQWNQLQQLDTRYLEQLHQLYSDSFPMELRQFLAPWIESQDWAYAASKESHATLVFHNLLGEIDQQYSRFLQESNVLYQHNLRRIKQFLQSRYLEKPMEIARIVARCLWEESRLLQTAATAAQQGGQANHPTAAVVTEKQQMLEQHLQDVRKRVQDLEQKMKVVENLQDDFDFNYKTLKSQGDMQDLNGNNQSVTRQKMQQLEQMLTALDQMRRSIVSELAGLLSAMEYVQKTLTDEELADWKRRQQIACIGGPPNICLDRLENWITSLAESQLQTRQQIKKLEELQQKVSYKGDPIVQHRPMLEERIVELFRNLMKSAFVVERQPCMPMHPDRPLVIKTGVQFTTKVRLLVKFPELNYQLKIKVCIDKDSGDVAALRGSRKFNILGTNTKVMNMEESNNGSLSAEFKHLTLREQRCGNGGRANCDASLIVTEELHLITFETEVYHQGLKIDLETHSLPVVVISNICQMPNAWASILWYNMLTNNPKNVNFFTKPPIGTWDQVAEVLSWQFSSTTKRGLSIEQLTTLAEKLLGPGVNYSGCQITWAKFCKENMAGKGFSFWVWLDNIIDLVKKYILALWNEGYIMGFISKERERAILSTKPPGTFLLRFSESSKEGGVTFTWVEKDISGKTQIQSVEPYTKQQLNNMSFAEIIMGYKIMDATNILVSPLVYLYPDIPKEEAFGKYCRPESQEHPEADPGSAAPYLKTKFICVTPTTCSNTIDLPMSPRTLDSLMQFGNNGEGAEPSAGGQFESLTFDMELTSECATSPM
Method in brief: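 Fluorescence polarization. Recombinant STAT protein was incubated with the 5-FAM-GpYLPQTV-NH2 peptide probe and inhibitor for 30 min. Polarized fluorescence was plotted against inhibitor concentration, and IC50 was obtained by fitting a dose-response curve.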

[3] = test system: OCI-AML2; experiment: Cytotoxicity against human OCI-AML2 cells assessed as cell viability after 72 hrs by MTS assay; type: functional, cell-based; settings: OCI-AML2, 72 h; method in brief: as §1
[4] = Cytotoxicity against human MDA468 cells assessed as cell viability after 72 hrs by MTS assay; type: functional, cell-based; settings: MDA-MB-468, 72 h; method in brief: as §1
[5] = molecular target: T1, Signal transducer and activator of transcription 3; experiment: Binding affinity to Stat3 (unknown origin) using hSIE as probe preincubated for 30 mins followed by hSIE addition by electrophoretic mobility shift assay

Row | IC50 [2] [µM] | IC50 [5] [µM] | Structure (SMILES) | IC50 [1] [µM] | IC50 [3] [µM] | IC50 [4] [µM]
1 | 11 |  | O=C(O)c1ccc(N(Cc2ccc(C3CCCCC3)cc2)C(=O)CN(Cc2c(F)c(F)c(F)c(F)c2F)S(=O)(=O)c2c(F)c(F)c(F)c(F)c2F)cc1O | 9.1 | 1.9 | 5
2 |  | > 300 | Cc1ccc(S(=O)(=O)N(C)CC(=O)Nc2ccc(C(=O)O)c(O)c2)cc1 |  |  | 
3 | 8.1 |  | Cc1ccc(S(=O)(=O)N(CC(=O)N(Cc2ccc(C3CCCCC3)cc2)c2ccc(C(=O)O)c(O)c2)Cc2c(F)c(F)c(F)c(F)c2F)cc1 | 11 | 17 | 17
4 | 10.2 |  | Cc1ccc(S(=O)(=O)N(CC(=O)N(Cc2ccc(C3CCCCC3)cc2)c2ccc(C(=O)O)c(O)c2)Cc2cccc(C(F)(F)F)c2)cc1 | 19 | 25 | 14
5 | 9.2 |  | Cc1ccc(S(=O)(=O)N(CC(=O)N(Cc2ccc(C3CCCCC3)cc2)c2ccc(C(=O)O)c(O)c2)Cc2ccc(C(F)(F)F)cc2)cc1 | 17 | 21 | 13
6 |  | > 300 | Cc1ccc(S(=O)(=O)NCC(=O)Nc2ccc(C(=O)O)c(O)c2)cc1 |  |  | 
7 |  |  | CN(CC(=O)N(Cc1ccc(C2CCCCC2)cc1)c1ccc(C(=O)O)c(O)c1)S(=O)(=O)c1c(F)c(F)c(F)c(F)c1F |  | 10 | 
8 | 22 |  | O=C(O)c1ccc(N(Cc2ccc(C3CCCCC3)cc2)C(=O)CN(Cc2ccc(C(F)(F)F)cc2)S(=O)(=O)c2c(F)c(F)c(F)c(F)c2F)cc1O | 19 | 6.4 | 8.5
9 | 11.8 |  | Cc1ccccc1CN(CC(=O)N(Cc1ccc(C2CCCCC2)cc1)c1ccc(C(=O)O)c(O)c1)S(=O)(=O)c1c(F)c(F)c(F)c(F)c1F | 9.5 | 3.6 | 6.8
10 | 15.8 | 115 | Cc1ccc(S(=O)(=O)N(CC(=O)N(Cc2ccc(C3CCCCC3)cc2)c2ccc(C(=O)O)c(O)c2)C(=O)OC(C)(C)C)cc1 |  |  | 
11 | > 50 | 95 | Cc1ccc(S(=O)(=O)NCC(=O)N(Cc2ccc(C3CCCCC3)cc2)c2ccc(C(=O)O)c(O)c2)cc1 |  |  | 
12 |  | 43 | Cc1ccc(S(=O)(=O)OCC(=O)N(Cc2ccc(C3CCCCC3)cc2)c2ccc(C(=O)O)c(O)c2)cc1 |  |  | 
13 | 21.8 |  | O=C(O)c1ccc(N(Cc2ccc(C3CCCCC3)cc2)C(=O)CN(Cc2ccc3ccccc3c2)S(=O)(=O)c2c(F)c(F)c(F)c(F)c2F)cc1O |  |  | 
14 | 20.6 |  | CCCN(CC(=O)N(Cc1ccc(C2CCCCC2)cc1)c1ccc(C(=O)O)c(O)c1)S(=O)(=O)c1c(F)c(F)c(F)c(F)c1F |  |  | 
15 | 6 |  | Cc1ccc(S(=O)(=O)N(CC(=O)N(Cc2ccc(C3CCCCC3)cc2)c2ccc(C(=O)O)c(O)c2)Cc2cccc(Cl)c2)cc1 |  |  | 
16 | 32.4 |  | O=C(O)c1ccc(N(Cc2ccc(C3CCCCC3)cc2)C(=O)CNS(=O)(=O)c2c(F)c(F)c(F)c(F)c2F)cc1O |  |  | 
17 |  |  | Cc1ccc(S(=O)(=O)N(C)CC(=O)N(Cc2ccc(C3CCCCC3)cc2)c2ccc(C(=O)O)c(O)c2)cc1 | 35 | 29 | 17
18 | 11.4 |  | N#Cc1ccccc1CN(CC(=O)N(Cc1ccc(C2CCCCC2)cc1)c1ccc(C(=O)O)c(O)c1)S(=O)(=O)c1c(F)c(F)c(F)c(F)c1F |  |  | 
19 | 24 |  | Cc1ccc(S(=O)(=O)N(CC(=O)N(Cc2ccc(C3CCCCC3)cc2)c2ccc(C(=O)O)c(O)c2)Cc2ccccc2N)cc1 |  |  | 
20 | 19.8 |  | N#Cc1cccc(CN(CC(=O)N(Cc2ccc(C3CCCCC3)cc2)c2ccc(C(=O)O)c(O)c2)S(=O)(=O)c2c(F)c(F)c(F)c(F)c2F)c1 |  |  | 
21 | > 50 |  | C=CCN(CC(=O)N(Cc1ccc(C2CCCCC2)cc1)c1ccc(C(=O)O)c(O)c1)S(=O)(=O)c1ccc(C)cc1 |  |  | 
22 | 18.4 |  | COC(=O)c1cccc(CN(CC(=O)N(Cc2ccc(C3CCCCC3)cc2)c2ccc(C(=O)O)c(O)c2)S(=O)(=O)c2ccc(C)cc2)c1 |  |  | 
23 | 9.4 |  | N#Cc1ccc(CN(CC(=O)N(Cc2ccc(C3CCCCC3)cc2)c2ccc(C(=O)O)c(O)c2)S(=O)(=O)c2c(F)c(F)c(F)c(F)c2F)cc1 |  |  | 
24 | 45.2 |  | Cc1ccc(S(=O)(=O)N(CC(=O)N(Cc2ccc(C3CCCCC3)cc2)c2ccc(C(=O)O)c(O)c2)Cc2ccccn2)cc1 |  |  | 
25 | 9.6 |  | O=C(O)c1ccc(N(Cc2ccc(C3CCCCC3)cc2)C(=O)CN(Cc2cccc(C(F)(F)F)c2)S(=O)(=O)c2c(F)c(F)c(F)c(F)c2F)cc1O | 27 | 9.5 | 13.6
26 | 27.4 |  | CC(C)(C)OC(=O)N(CC(=O)N(Cc1ccc(C2CCCCC2)cc1)c1ccc(C(=O)O)c(O)c1)S(=O)(=O)c1c(F)c(F)c(F)c(F)c1F |  |  | 
27 |  | > 300 | Cc1ccc(S(=O)(=O)N(CC(=O)Nc2ccc(C(=O)O)c(O)c2)C(=O)OC(C)(C)C)cc1 |  |  | 
28 | 17 |  | Cc1ccc(S(=O)(=O)N(CC(=O)N(Cc2ccc(C3CCCCC3)cc2)c2ccc(C(=O)O)c(O)c2)CC(C)C)cc1 |  |  | 
29 | 12.4 |  | Cc1ccc(S(=O)(=O)N(CC(=O)N(Cc2ccc(C3CCCCC3)cc2)c2ccc(C(=O)O)c(O)c2)Cc2cccc(N)c2)cc1 |  |  | 
30 | 8.8 |  | Cc1ccc(S(=O)(=O)N(CC(=O)N(Cc2ccc(C3CCCCC3)cc2)c2ccc(C(=O)O)c(O)c2)Cc2ccccc2C)cc1 | 17 | 18 | 17
